{"source": "ChEMBL document CHEMBL1137629", "about": "“Antiproliferative effect of dihydroxyacetone on Trypanosoma brucei bloodstream forms: cell cycle progression, subcellular alterations, and cell death” (Antimicrob Agents Chemother, 2007)", "key": {"Trypanosoma brucei [1]": {"system": "Trypanosoma brucei", "assay": "Trypanocidal activity against Trypanosoma brucei bloodstream form at 5 mM up to 24 hrs by spectrophotometry", "format": "functional", "summary_of_the_method": "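Proliferation measured in complete medium (33 mM glucose, 15% serum) with a range of DHA concentrations. Cell density followed over 24 h. Triplicate, SD.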"}, "Trypanosoma brucei [2]": {"system": "Trypanosoma brucei", "assay": "Effect on cell cycle of Trypanosoma brucei bloodstream form assessed as induction of necrosis at 3 mM after 24 hrs using propidium iodide staining by FACS analysis", "format": "functional", "summary_of_the_method": "(§1)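 Bloodstream forms exposed 24 h at 37°C, 5% CO₂. Cells at 2 × 10⁶/ml incubated 10 min with propidium iodide (5 μg/ml), and uptake read by flow cytometry as a measure of membrane integrity. Digitonin (6 μM) served as the necrosis positive control.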"}, "Trypanosoma brucei [3]": {"system": "Trypanosoma brucei", "assay": "Induction of apoptosis-like programmed cell death in Trypanosoma brucei bloodstream form assessed as phosphatidylserine exposure in outer leaflet of plasma membrane at 2 mM after 24 hrs by V-Fluos staining staining", "format": "functional", "summary_of_the_method": "(§2)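 After 24 h DHA exposure of axenic bloodstream-form T. brucei MITat 1.2 (EATRO 427; 37°C, 5% CO₂), cells were washed in HEPES buffer (10 mM, pH 7.4, 140 mM NaCl, 5 mM CaCl₂). They were then stained with annexin V-Fluos for 15 min at 4°C and analysed by flow cytometry.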"}, "Trypanosoma brucei [4]": {"system": "Trypanosoma brucei", "assay": "Effect on cell cycle of Trypanosoma brucei bloodstream form assessed as induction of necrosis at 2 mM after 24 hrs using propidium iodide staining by FACS analysis", "format": "functional", "summary_of_the_method": "as §1"}, "Trypanosoma brucei [5]": {"system": "Trypanosoma brucei", "assay": "Effect on morphological changes in Trypanosoma brucei bloodstream form assessed as increase in cell size at 5 mM after 20 hrs by scanning electron microscopy", "format": "functional, organism-based", "summary_of_the_method": "(§3)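 Cells grown 20 h with 5 mM DHA. Fixed and stained as for TEM (glutaraldehyde, osmium tetroxide, uranyl acetate), then dehydrated through 50, 75, 95 and 100% ethanol. Critical-point dried and gold-palladium sputter-coated for scanning electron microscopy.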"}, "Trypanosoma brucei [6]": {"system": "Trypanosoma brucei", "assay": "Induction of necrosis in Trypanosoma brucei bloodstream form assessed as death of total cell population at > 4 mM up to 24 hrs using propidium iodide staining by FACS analysis"}, "Trypanosoma brucei [7]": {"system": "Trypanosoma brucei", "assay": "Effect on morphological changes in Trypanosoma brucei bloodstream form assessed as presence of one or two nucleus at 3 mM after 24 hrs by transmission electron microscopy", "format": "functional, organism-based", "summary_of_the_method": "(§4)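 Parasites exposed 24 h to 3 mM DHA. 10⁸ cells fixed 1 h at 4°C in 2% glutaraldehyde in 0.2 M sodium cacodylate with 0.12 M sucrose, held overnight in buffer, postfixed in 1.5% osmium tetroxide and stained with 0.5% uranyl acetate. Dehydrated in ethanol, cleared in propylene oxide, embedded in Agar 100. Sections stained with 5% uranyl acetate and 0.4% lead citrate for TEM. Rapamycin (5 μM) served as the autophagy positive control.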"}, "Trypanosoma brucei [8]": {"system": "Trypanosoma brucei", "assay": "Induction of apoptosis-like programmed cell death in Trypanosoma brucei bloodstream form assessed as increase in intracellular reactive oxygen species production at 2 mM after 24 hrs by FACS analysis", "format": "functional", "summary_of_the_method": "(§5)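 Bloodstream-form T. brucei MITat 1.2 (VSG 221, strain EATRO 427) were grown axenically at 37°C, 5% CO₂ and exposed to DHA for 24 h. Control and treated cells were then loaded with 10 μM dichlorofluorescein diacetate for 1 h at 37°C. Intracellular fluorescence intensity was read by flow cytometry.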"}, "Trypanosoma brucei [9]": {"system": "Trypanosoma brucei", "assay": "Effect on cell cycle of Trypanosoma brucei bloodstream form assessed as induction of necrosis at 4 mM after 24 hrs using propidium iodide staining by FACS analysis", "format": "functional", "summary_of_the_method": "as §1"}, "Trypanosoma brucei [10]": {"system": "Trypanosoma brucei", "assay": "Induction of apoptosis-like programmed cell death in Trypanosoma brucei bloodstream form assessed as phosphatidylserine exposure in outer leaflet of plasma membrane at 4 mM after 24 hrs by V-Fluos staining staining", "format": "functional", "summary_of_the_method": "as §2"}, "Trypanosoma brucei [11]": {"system": "Trypanosoma brucei", "assay": "Induction of apoptosis-like programmed cell death in Trypanosoma brucei bloodstream form assessed as phosphatidylserine exposure in outer leaflet of plasma membrane at 3 mM after 24 hrs by V-Fluos staining staining", "format": "functional", "summary_of_the_method": "as §2"}, "Trypanosoma brucei [12]": {"system": "Trypanosoma brucei", "assay": "Induction of apoptosis-like programmed cell death in Trypanosoma brucei bloodstream form assessed as loss of mitochondrial-membrane potential at 4 mM after 24 hrs by TMRE staining", "format": "functional", "summary_of_the_method": "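T. brucei MITat 1.2 (EATRO 427) bloodstream forms were grown axenically at 37°C, 5% CO₂ and exposed to DHA for 24 h. Cells at 10⁶/ml were stained with 25 nM TMRE in culture medium for 30 min at 37°C and read at once by flow cytometry. Depolarization control: valinomycin 100 nM. Lower fluorescence signifies lost membrane potential.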"}, "Trypanosoma brucei [13]": {"system": "Trypanosoma brucei", "assay": "Effect on morphological changes in Trypanosoma brucei bloodstream form assessed as presence of atypical combination of number of nucleus after 24 hrs using DAPI staining by phase-contrast microscopy", "format": "functional, organism-based", "summary_of_the_method": "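Bloodstream forms (MITat 1.2, EATRO 427) grown 24 h with or without DHA. Aliquots washed twice in PBS, resuspended, placed on slides and fixed with methanol. Stained 5 min with DAPI (0.1 μg/ml final), then washed. Phase-contrast and fluorescence images scored for nucleus/kinetoplast numbers (1N1K, 1N2K, 2N2K, 2N1K, abnormal). n = 4, Student's t test, SD.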"}, "Trypanosoma brucei [14]": {"system": "Trypanosoma brucei", "assay": "Trypanocidal activity against Trypanosoma brucei bloodstream form assessed as cell death at 1 mM by spectrophotometry in presence of 1 mM glucose", "format": "functional, organism-based"}, "Trypanosoma brucei [15]": {"system": "Trypanosoma brucei", "assay": "Trypanocidal activity against Trypanosoma brucei bloodstream form assessed as decrease in cell viability at 1 mM up to 40 mins by spectrophotometry", "format": "functional, organism-based", "summary_of_the_method": "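Viability as a carbon source. Bloodstream forms incubated in basic medium lacking glucose and serum: unsupplemented, with 1 mM glucose, or with 1 mM DHA. Cell density and motility followed over time. Triplicate, SD.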"}, "Trypanosoma brucei [16]": {"system": "Trypanosoma brucei", "assay": "Cell cycle arrest in Trypanosoma brucei bloodstream form assessed as accumulation at G2 phase at 2 mM after 24 hrs using propidium iodide staining by FACS analysis", "format": "functional", "summary_of_the_method": "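T. brucei bloodstream forms (MITat 1.2, strain EATRO 427), axenic culture at 37°C, 5% CO₂. Treated 24 h. At least 5 × 10⁵ cells washed in PBS, lysed hypotonically 30 min at room temperature in 10 mM phosphate buffer pH 7.4 with 6 μM digitonin. Nuclei stained with propidium iodide (10 μg/ml final) and analysed by flow cytometry for G₁/S/G₂ distribution and degraded DNA.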"}, "Trypanosoma brucei [17]": {"system": "Trypanosoma brucei", "assay": "Induction of apoptosis-like programmed cell death in Trypanosoma brucei bloodstream form assessed as increase in intracellular reactive oxygen species production at 5 uM after 24 hrs by FACS analysis", "format": "functional"}, "Trypanosoma brucei [18]": {"system": "Trypanosoma brucei", "assay": "Effect on morphological changes in Trypanosoma brucei bloodstream form assessed as presence of more than one flagellum at 5 mM after 20 hrs by scanning electron microscopy", "format": "functional, organism-based", "summary_of_the_method": "as §3"}, "Trypanosoma brucei [19]": {"system": "Trypanosoma brucei", "assay": "Induction of apoptosis-like programmed cell death in Trypanosoma brucei bloodstream form assessed as increase in intracellular reactive oxygen species production at 4 mM after 24 hrs by FACS analysis", "format": "functional", "summary_of_the_method": "as §5"}, "Trypanosoma brucei [20]": {"system": "Trypanosoma brucei", "assay": "Effect on morphological changes in Trypanosoma brucei bloodstream form assessed as presence of myelin-like structures at 3 mM after 24 hrs by transmission electron microscopy", "format": "functional, organism-based", "summary_of_the_method": "as §4"}, "Trypanosoma brucei [21]": {"system": "Trypanosoma brucei", "assay": "Induction of apoptosis-like programmed cell death in Trypanosoma brucei bloodstream form assessed as increase in intracellular reactive oxygen species production at 3 mM after 24 hrs by FACS analysis", "format": "functional", "summary_of_the_method": "as §5"}, "Trypanosoma brucei [22]": {"system": "Trypanosoma brucei", "assay": "Effect on morphological changes in Trypanosoma brucei bloodstream form assessed as presence of glycosomes at 3 mM after 24 hrs by transmission electron microscopy", "format": "functional, organism-based", "summary_of_the_method": "as §4"}}, "note": "Activity calls are given as the source filed them. The rule behind the calls is not given here.", "data": [{"molecule": "O=C(CO)CO", "note": "[DIHYDROXYACETONE]", "values": [{"measurement": "Activity", "setting": "Trypanosoma brucei [1]", "result": 100, "unit": "%"}, {"measurement": "Activity", "setting": "Trypanosoma brucei [2]", "result": 9.9, "unit": "%"}, {"measurement": "Activity", "setting": "Trypanosoma brucei [3]", "result": 10.1, "unit": "%"}, {"measurement": "Activity", "setting": "Trypanosoma brucei [4]", "result": 8.3, "unit": "%"}, {"measurement": "Activity", "setting": "Trypanosoma brucei [5]", "result": "inactive"}, {"measurement": "Activity", "setting": "Trypanosoma brucei [6]", "result": "Active"}, {"measurement": "Activity", "setting": "Trypanosoma brucei [7]", "result": "Active"}, {"measurement": "Activity", "setting": "Trypanosoma brucei [8]", "result": 10.6, "unit": "%"}, {"measurement": "Activity", "setting": "Trypanosoma brucei [9]", "result": 12.9, "unit": "%"}, {"measurement": "Activity", "setting": "Trypanosoma brucei [10]", "result": 20, "unit": "%"}, {"measurement": "Activity", "setting": "Trypanosoma brucei [11]", "result": 11.9, "unit": "%"}, {"measurement": "Activity", "setting": "Trypanosoma brucei [12]", "result": 26.8, "unit": "%"}, {"measurement": "Activity", "setting": "Trypanosoma brucei [13]", "result": "Dose-dependent effect"}, {"measurement": "Activity", "setting": "Trypanosoma brucei [14]", "result": "inactive"}, {"measurement": "Activity", "setting": "Trypanosoma brucei [15]", "result": "inactive"}, {"measurement": "Activity", "setting": "Trypanosoma brucei [16]", "result": 50, "unit": "%"}, {"measurement": "Activity", "setting": "Trypanosoma brucei [17]", "result": 33.6, "unit": "%"}, {"measurement": "Activity", "setting": "Trypanosoma brucei [18]", "result": "Active"}, {"measurement": "Activity", "setting": "Trypanosoma brucei [19]", "result": 23.2, "unit": "%"}, {"measurement": "Activity", "setting": "Trypanosoma brucei [20]", "result": "Active"}, {"measurement": "Activity", "setting": "Trypanosoma brucei [21]", "result": 14.4, "unit": "%"}, {"measurement": "Activity", "setting": "Trypanosoma brucei [22]", "result": "Active"}]}]}
